In paper PMC4364164 (International Journal of Nanomedicine, 2015):

What was measured:
SH-SY5Y cells [1] = experiment: MTT assay for cell viability, SH-SY5Y; type: cell-based, human; conditions: for cell death induced: positive control, data not shown
Procedure, shortened: (§1)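 Seeded in 96-well plates: SH-SY5Y at 8,000/well, U-87 MG at 5,000/well. Exposed 20 h to test compound 0.5–15 μM or equal-volume PBS vehicle; H2O2 400 or 800 μM as positive control. MTT 0.5 mg/mL for 3 h at 37°C. Formazan dissolved in isopropanol with 0.1 M HCl; optical density at 590 nm. Mean ± SE of five separate incubations.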

U-87 MG cells [2] = experiment: MTT assay for cell viability, U-87 MG; type: cell-based, human; conditions: for cell death induced: positive control, data not shown
Procedure, shortened: as §1

blood–brain barrier = experiment: Immunofluorescence analysis of brain sections; type: in vivo; conditions: rat, intravenous 40 μg/100 g, 3.5 hours
Procedure, shortened: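 Same rats dosed iv at 40 μg/100 g, sampled at 3.5 h. Brains Bouin-fixed and paraffin-embedded; sections dewaxed, citrate (pH 6.0) microwave unmasking at 96°C. Stained with anti-BBB SMI-71, anti-GFAP or anti-tubulin III and 594-nm secondaries; imaged at 488/515 and 594/618 nm. Deconvolved, nMDP colocalisation. Outside/inside-vessel fluorescence per ROI area over ten sections, n=3 per group; two-tailed unpaired t-test.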

U-87 MG cells [3] = experiment: Cellular uptake by fluorescence microscopy, U-87 MG; type: cell-based, human; conditions: 1 or 5 μM (Figure 2: 5 μM), 2 hours, NBD fluorescence, fixed cells
Procedure, shortened: (§2)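 NBD-labelled peptide (N-terminal) in PBS. Cells grown in DMEM with 10% FBS, 2 mM L-glutamine, penicillin and streptomycin at 37°C in 5% CO2. Seeded at 60,000/well on four-well chamber slides, then exposed to 1 or 5 μM for 2 h. Fixed in ice-cold methanol for 10 min and mounted in glycerol/PBS 1:1. Imaged on NBD (λem 515 nm) and DAPI (λex 350/λem 461 nm) channels.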

brain homogenates [4] = experiment: Cytochrome oxidase activity; type: in vivo; conditions: rat brain homogenate; intravenous 40 μg/100 g, 3.5 hours; three rats
Procedure, shortened: (§3)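 Male Wistar rats (250–300 g), three per group, given a single iv dose of NBD-peptide 40 μg/100 g or PBS vehicle. Zoletil anaesthesia, decapitation at 3.5 h. Tissue homogenised 1:5 w/v in mannitol/sucrose/Tris/EDTA/EGTA/1% BSA medium, pH 7.4. Diluted 1:2 with Lubrol, 30 min on ice. Cytochrome oxidase assayed polarographically (Clark electrode, 37°C), with 1 mM KCN control. Mean ± SE of three rats; triplicate runs.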

SH-SY5Y cells [5] = experiment: Cellular uptake by fluorescence microscopy, SH-SY5Y; type: cell-based, human; conditions: 1 or 5 μM (Figure 2: 5 μM), 2 hours, NBD fluorescence, fixed cells
Procedure, shortened: as §2

liver = experiment: Fluorescence histological analysis ex vivo, liver; type: in vivo; conditions: rat, single intravenous administration of gH625-NBD 40 μg/100 g body weight, 3.5 hours
Procedure, shortened: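 Male Wistar rats (250–300 g; n=3 per group) got one iv dose of NBD-labelled test peptide, 40 μg/100 g, or PBS vehicle. After 3.5 h: ip Zoletil anaesthesia, then decapitation. Liver dissected. Half was fixed in Bouin's fluid 24 h and paraffin-embedded. 7 μm sections treated with 0.1% Sudan Black B in 70% ethanol 20 min against autofluorescence, then hemallum-stained and imaged for green fluorescence.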

U-87 MG cells [6] = experiment: Spectrofluorimetric analysis of internalized peptide, U-87 MG; type: cell-based, human; conditions: concentration not given
SH-SY5Y cells [7] = experiment: Maximal oxidative capacity; type: cell-based, human; conditions: 0–15 μM, 20 hours, Clark-type oxygen electrode 37°C, five separate incubations (Figure 1C)
brain homogenates [8] = experiment: Mitochondrial respiration rate in brain homogenate after in vivo administration; conditions: rat brain homogenate; intravenous 40 μg/100 g, 3.5 hours; three rats
Procedure, shortened: (§4)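 Same iv dosing (40 μg/100 g, PBS vehicle, three rats, sampled at 3.5 h). Homogenate (300 μg protein) in 1 mL buffer: 80 mM KCl, 50 mM HEPES, 1 mM EGTA, 5 mM KH2PO4, 2 mM MgCl2, 1% BSA, pH 7.4. Added 4 μM rotenone and 5 mM succinate; basal without ADP, stimulated with 200 μM ADP; respiratory control ratio derived. Clark electrode at 37°C; 1 mM KCN added. Triplicate runs.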

liver homogenates [9] = experiment: Mitochondrial respiration rate in liver homogenate after in vivo administration; conditions: rat liver homogenate; intravenous 40 μg/100 g, 3.5 hours; three rats
Procedure, shortened: as §4

liver homogenates [10] = experiment: Cytochrome oxidase activity; type: in vivo; conditions: rat liver homogenate; intravenous 40 μg/100 g, 3.5 hours; three rats
Procedure, shortened: as §3

brain = experiment: Fluorescence histological analysis ex vivo, brain; type: in vivo; conditions: rat, single intravenous administration of gH625-NBD 40 μg/100 g body weight, 3.5 hours
Procedure, shortened: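 Male Wistar rats (250–300 g; n=3 per group) got one iv dose of NBD-labelled test peptide, 40 μg/100 g, or PBS vehicle. After 3.5 h: ip Zoletil anaesthesia, then decapitation. Sagittal 10 μm sections: Bouin's fixation 24 h, paraffin, 0.1% Sudan Black B in 70% ethanol 20 min, hemallum. Co-stained for SMI-71 endothelial marker, GFAP or tubulin III (citrate pH 6.0 unmasking), colocalization by nMDP. Outside/inside-vessel fluorescence ratio from ≥10 slices.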

U-87 MG cells [11] = experiment: Maximal oxidative capacity; type: cell-based, human; conditions: regardless of the concentration used, 20 hours, five separate incubations (Figure 1D)
cells = conditions: NBD alone; cited from earlier work

OO [H2O2]
cell death induced (SH-SY5Y cells [1]; 400 μM): 30% | cell death induced (SH-SY5Y cells [1]; 800 μM): 45% | cell death induced (U-87 MG cells [2]; 400 μM): 22% | cell death induced (U-87 MG cells [2]; 800 μM): 52%

H-HGLASTLTRWAHYNALIRAFGGG-NH2 [gH625]
colocalization with astrocytes surrounding the BBB (anti-GFAP, nMDP) (blood–brain barrier): little or no colocalization | colocalization with the endothelial BBB (anti-BBB SMI-71, nMDP) (blood–brain barrier): More colocalization | effect on cell viability (MTT) (SH-SY5Y cells [1]; 0.5–15 μM, 20 hours, mean ± standard error of five separate incubations (Figure 1A)): no significant effect | cellular uptake by fluorescence microscopy (U-87 MG cells [3]): significant uptake | effect on maximal oxidative capacity (cytochrome oxidase activity) (brain homogenates [4]): not affected | cellular uptake by fluorescence microscopy (SH-SY5Y cells [5]): significant uptake | distribution in liver (fluorescence histology) (liver): partly taken up by Kupffer cells | administered peptide taken up (U-87 MG cells [6]): more than 90% | effect on maximal oxidative capacity (cytochrome oxidase activity) (SH-SY5Y cells [7]): did not significantly affect | effect on respiratory control ratio (brain homogenates [8]): no changes | effect on mitochondrial respiration rate (liver homogenates [9]): does not influence | effect on maximal oxidative capacity (cytochrome oxidase activity) (liver homogenates [10]): not affected | effect on cell viability (MTT) (U-87 MG cells [2]; 0.5–15 μM, 20 hours, mean ± standard error of five separate incubations (Figure 1B)): no significant effect | distribution in brain (fluorescence histology) (brain): reaches the BBB and accumulates in the extensions of nerve cells | effect on maximal oxidative capacity (cytochrome oxidase activity) (U-87 MG cells [11]): ineffective

7-nitrobenz-2-oxa-1,3-diazole-4-yl [NBD]
penetration into the cells (cells): almost unable to penetrate
